# Screening results from PubChem BioAssay.
# In the library only some 2.5% were active in any assay of this set; here they are far more common.
# SENP8 block-1 – SENP8 protease inhibition; Q96LD8; purified SENP8, Z-RLRGG-aminoluciferin cleavage, luminescence; inhibition, % at 10 µM; 330,000 compounds, 1.2% hits; AID 2540; in the data active = inhibition above about 50%
# SENP7 block – SENP7 protease inhibition | recombinant SENP7, Z-RLRGG-aminoluciferin luminescence, 40 min | Q9BQF6 | inhibition, % at 5 µM | 330,000 compounds, 1.5% hits;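 active = inhibition above about 50% at the single test dose, limit read from the data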
# SENP8 block-2 – inhibitors of human SENP8 protease. Q96LD8. recombinant SENP8, Nedd8 substrate fluorescence. inhibition, % at 20 µM. 360,000 compounds, 0.64% hits. AID 602440; in the data active = inhibition mostly above about 40%, no sharp cut-off; inactive = mostly below about 27%
# SENP1 FRET inh – blocks the human SENP1 SUMO protease catalytic domain; recombinant SENP1 catalytic domain, CyPet-SUMO1-YPet FRET cleavage; inhibition, % at 10 µM; 360,000 compounds, 0.21% hits;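 active = inhibition at least 30% at 10 µM, raw YFP signal under a set limit, fluorescence ratio 0.5 to 1.5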
#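 Test system: hSENP1 catalytic domain, recombinant; Amount: 20 pM final SENP1 enzyme; Medium: Tris pH 8 buffer plus EDTA, NaCl, BME, BSA, NP40, catalase; Schedule: 50 min enzyme reaction, room temperature, light-protected; Technique: FRET fluorescence in CFP and YFP emission channels; Controls: no-enzyme wells low, DMSO-plus-enzyme wells high control.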
# SENP6 block – blocks the human protease SENP6; Q9GZR1; Recombinant SENP6 catalytic domain, aminoluciferin luminescence; inhibition, % at 10 µM; 330,000 compounds, 1.8% hits;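 active = inhibition above about 50% at the single tested dose, limit read from the data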
# Target sequence (Q9GZR1 628-1112 limits assumed): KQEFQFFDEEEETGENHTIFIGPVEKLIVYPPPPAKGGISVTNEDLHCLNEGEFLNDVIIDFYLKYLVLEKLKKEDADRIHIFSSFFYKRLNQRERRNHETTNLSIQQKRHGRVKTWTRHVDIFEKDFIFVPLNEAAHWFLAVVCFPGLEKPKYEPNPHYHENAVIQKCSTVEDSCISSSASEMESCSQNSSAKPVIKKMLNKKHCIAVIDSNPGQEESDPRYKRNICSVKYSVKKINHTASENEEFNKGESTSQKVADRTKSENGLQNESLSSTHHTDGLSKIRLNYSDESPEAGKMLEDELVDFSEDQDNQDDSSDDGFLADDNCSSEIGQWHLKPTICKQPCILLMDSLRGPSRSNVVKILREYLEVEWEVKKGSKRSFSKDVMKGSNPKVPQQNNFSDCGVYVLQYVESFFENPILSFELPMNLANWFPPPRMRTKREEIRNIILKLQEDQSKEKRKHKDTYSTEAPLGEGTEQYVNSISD
# SENP8 confirm – human SENP8 inhibition, confirmed; inhibition, % at 12.5 µM; shares compounds with SENP7 block; Recombinant SENP8, Z-RLRGG-aminoluciferin luminescence, 60 min; AID 488912; 6,200 compounds, 40% hits;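 active = mean inhibition across replicates above about 50%, limit read from the data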
# SENP6 confirm – confirmation of human SENP6 protease inhibitors | shares compounds with SENP7 block | recombinant SENP6, Z-RLRGG-aminoluciferin luminescence | inhibition, % at 12.5 µM | 6,200 compounds, 58% hits
# SENP7 conf – human SENP7 inhibition, confirmed. shares compounds with SENP7 block. recombinant SENP7, Z-RLRGG-aminoluciferin luminescence, 40 min. inhibition, % at 12.5 µM. 6,200 compounds, 69% hits
# Casp3 SENP sel – selectivity test for SENP inhibitors: human caspase-3 inhibition; inhibition, % at 12.5 µM; 6,200 compounds, 60% hits; shares compounds with SENP7 block; purified caspase-3, Z-DEVD-aminoluciferin luminescence, 60 min;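 active = mean inhibition above about 50%, limit read from the data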
# Luc interf – interferes with luciferase luminescence in SENP counter-screen. 6,200 compounds, 39% hits. shares compounds with SENP7 block. Pre-incubated SENP8/Z-RLRGG-aminoluciferin, luciferase luminescence interference. inhibition, % at 12.5 µM;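 active = mean inhibition above about 50% when retested at one dose, limit read from the data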
# Hits are given with their value; n = inactive; x = not tested or not shown.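 The calls were made as follows, unless noted: active = mean inhibition above about 50% in the one-dose retest (limit read from the data); inactive = the rest.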
SMILES,SENP8 block-1,SENP7 block,SENP8 block-2,SENP1 FRET inh,SENP6 block,SENP8 confirm,SENP6 confirm,SENP7 conf,Casp3 SENP sel,Luc interf
Cc1ccc(-c2nc3cc(C)ccc3o2)cc1,89.1,90.4,n,n,90.4,58.1,77.1,93.8,78.5,n
O=C(Nc1nnc(CCc2ccccc2)s1)c1ccc(F)cc1,n,n,n,n,n,x,x,x,x,x
COc1ccccc1C(=O)Nc1ccc2nc3n(c(=O)c2c1)CCCC3,n,n,n,n,n,x,x,x,x,x
Cc1cccc(Nc2n[nH]c(=S)s2)c1C,n,n,n,n,n,x,x,x,x,x
Cc1ccc(S(=O)(=O)/C=C2\OCc3ccccc32)cc1,x,x,n,n,x,x,x,x,x,x
CCCCc1ccc(NC(=O)c2ccc(N(C)S(C)(=O)=O)cc2)cc1,n,n,n,n,n,x,x,x,x,x
CCCCCC(=O)Nc1ccc2oc(-c3cncc(Br)c3)nc2c1,n,101,n,n,n,n,n,n,n,n
CCCOc1ccc(C(=O)Nc2ccc3c(c2)OCCO3)cc1,73,76,n,n,64,n,n,93,74,n
COc1cccc(C(=O)O/N=C(\N)c2ccccn2)c1OC,59,73,n,n,76,69,68,92,92,79
O=C(Nc1ccccc1Cl)OC1CCCCC1,n,n,n,n,n,x,x,x,x,x
CCCc1ccc(-c2cc(C(=O)N/N=C/c3ccc([N+](=O)[O-])o3)c3ccccc3n2)cc1,n,n,n,n,n,x,x,x,x,x
COc1cc(N/N=C/c2ccccc2O)ncn1,n,71,n,n,74,63,63,89,75,59
CC(/C=C1\SC(=S)N(CCC(=O)Nc2cccc(C(=O)O)c2)C1=O)=C\c1ccccc1,n,n,n,n,n,x,x,x,x,x
Nc1cccnc1Sc1cccc(Cl)c1,n,n,n,n,61,n,n,n,n,n
COc1ccc(Nc2ccc(Nc3ccc(OC)cc3)nn2)cc1,n,n,n,n,n,x,x,x,x,x
Nc1nc2ccccc2n1/N=C/c1ccc2c(c1)OCO2,84,90,n,n,90,86,86,98,86,82
CN(C)CCN1CCN(C2CN(Cc3cn(Cc4ccccc4C(F)(F)F)nn3)S(=O)(=O)C2)CC1 (stereo not drawn),x,x,n,n,x,x,x,x,x,x
Cc1ccc(C(=O)NCCn2c(N)c(C#N)c3nc4ccccc4nc32)cc1,n,n,n,n,n,x,x,x,x,x
O=C(Nc1ccsc1C(=O)O)c1cccc(Oc2ccccc2)c1,91,n,n,n,93,95,96,99,79,95
CN1CCN(C2=C(NS(=O)(=O)c3ccccc3)C(=O)c3ccccc3C2=O)CC1,n,n,n,n,n,x,x,x,x,x
CC(=O)c1sc(NC(=O)c2ccccc2)nc1-c1ccccc1,63,61,n,n,75,n,71,88,51,54
CC(C(=O)N1CCCC1)N(c1ccccc1)S(C)(=O)=O (stereo not drawn),n,n,n,n,n,x,x,x,x,x
O=C(O)CCN1C(=O)/C(=C/c2ccc(-c3nc4ccccc4s3)o2)SC1=S,n,n,n,n,n,x,x,x,x,x
CCOc1ccc2nc(NC(=O)Cc3cccs3)sc2c1,n,n,n,n,64,57,54,80,n,n
Cc1nc2sc(-c3ccccc3)cc2c(=O)[nH]1,76,n,n,n,86,n,82,98,92,n
COc1ccccc1NC(=O)NC(=O)N(C(C)C)S(C)(=O)=O,n,n,n,n,n,x,x,x,x,x
CC(=O)C1=CCC(c2ccc(Cl)cc2)N(S(=O)(=O)c2ccccc2C)C1 (stereo not drawn),x,x,n,n,x,x,x,x,x,x
CN(C)c1ccc(/C=N/NC(=O)c2nnn(-c3nonc3N)c2COc2ccc(F)cc2)cc1,n,n,n,n,n,x,x,x,x,x
